According to ChEMBL document CHEMBL1125554, “Studies on pyridonecarboxylic acids. 1. Synthesis and antibacterial evaluation of 7-substituted-6-halo-4-oxo-4H-[1,3]thiazeto[3,2-a]quinoline-3-carboxylic acids” (J Med Chem, 1992):
Converted amounts (≈) assume the structure as drawn.

Tests used:
Assay type in all cases: functional
Escherichia coli = experiment: In vitro antibacterial activity against Escherichia coli NIH JC-2; conditions: Escherichia coli; read-out: MIC
Procedure, shortened: (§1)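 MIC (μg/mL) by 2-fold agar dilution on Sensitivity Test agar, following the Japan Society of Chemotherapy MIC Committee method. Inocula were about 10⁶ cfu/mL. Growth was read after 20 h incubation at 37 °C.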

Klebsiella pneumoniae = experiment: In vitro antibacterial activity against Klebsiella pneumoniae K-1966; conditions: Klebsiella pneumoniae; read-out: MIC; procedure, shortened: as §1
Pseudomonas aeruginosa = experiment: In vitro antibacterial activity against Pseudomonas aeruginosa E-2; conditions: Pseudomonas aeruginosa; read-out: MIC; procedure, shortened: as §1
Shigella flexneri = experiment: In vitro antibacterial activity against Shigella flexneri 2a EW-10; conditions: Shigella flexneri; read-out: MIC; procedure, shortened: as §1
Serratia marcescens = experiment: In vitro antibacterial activity against Serratia marcescens IFO 3736; conditions: Serratia marcescens, IFO 3736; read-out: MIC; procedure, shortened: as §1
Staphylococcus aureus = experiment: In vitro antibacterial activity against Staphylococcus aureus 209P JC-1; conditions: Staphylococcus aureus; read-out: MIC; procedure, shortened: as §1
Micrococcus luteus = experiment: In vitro antibacterial activity against Micrococcus luteus ATCC 9341; conditions: Micrococcus luteus, ATCC 9341; read-out: MIC; procedure, shortened: as §1
Mus musculus [1] = species on record: Mus musculus; experiment: Compound was evaluated for oral efficacy on systemic infections in mice by Escherichia coli KC-14
Procedure, shortened: (§2)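 Male ddY mice (20 ± 2 g), seven per dose group. Challenge was intraperitoneal, 0.5 mL of bacteria suspended in 5% gastric mucin: E. coli KC-14 at 4.3 × 10⁴ cfu/mL or P. aeruginosa E-2 at 2.88 × 10⁵ cfu/mL. Drug was suspended in 0.5% HPC-SL and given orally 2 h (E. coli) or 1 h (P. aeruginosa) after challenge. ED50 was calculated by Probit from 7-day survival.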

Mus musculus [2] = species on record: Mus musculus; experiment: Compound was evaluated for oral Pseudomonas aeruginosa E-2; procedure, shortened: as §2

| SMILES | MIC (Escherichia coli) | MIC (Klebsiella pneumoniae) | MIC (Pseudomonas aeruginosa) | MIC (Shigella flexneri) | MIC (Serratia marcescens) | MIC (Staphylococcus aureus) | MIC (Micrococcus luteus) | ED50 (Mus musculus [1]) | ED50 (Mus musculus [2]) |
| --- | --- | --- | --- | --- | --- | --- | --- | --- | --- |
| Cl.O.O=C(O)c1c2n(c3cc(N4CCNCC4)c(F)cc3c1=O)CS2 | 0.1 µg/mL | 0.05 µg/mL | 0.78 µg/mL | 0.025 µg/mL | 0.1 µg/mL | 0.05 µg/mL | 25 µg/mL |  |  |
| C=CCN1CCN(c2cc3c(cc2F)c(=O)c(C(=O)O)c2n3C(C)S2)CC1 (centres undefined) | 0.05 µg/mL (≈ 0.128 µM) | 0.05 µg/mL (≈ 0.128 µM) | 0.78 µg/mL (≈ 2 µM) | 0.025 µg/mL (≈ 0.0642 µM) | 0.19 µg/mL (≈ 0.488 µM) | 0.05 µg/mL (≈ 0.128 µM) | 1.56 µg/mL (≈ 4.01 µM) |  |  |
| CN1CCN(c2cc3c(cc2Cl)c(=O)c(C(=O)O)c2n3CS2)CC1 | 0.2 µg/mL (≈ 0.547 µM) | 0.2 µg/mL (≈ 0.547 µM) | 1.56 µg/mL (≈ 4.26 µM) | 0.1 µg/mL (≈ 0.273 µM) | 0.39 µg/mL (≈ 1.07 µM) | 0.2 µg/mL (≈ 0.547 µM) | 6.25 µg/mL (≈ 17.1 µM) |  |  |
| O=C(O)c1c2n(c3cc(N4CCNCC4)c(F)cc3c1=O)C(c1ccccc1)S2 (centres undefined) | 0.025 µg/mL (≈ 0.0608 µM) | 0.025 µg/mL (≈ 0.0608 µM) | 0.2 µg/mL (≈ 0.486 µM) | 0.025 µg/mL (≈ 0.0608 µM) | 0.05 µg/mL (≈ 0.122 µM) | 0.2 µg/mL (≈ 0.486 µM) | 3.13 µg/mL (≈ 7.61 µM) |  |  |
| CCC1Sc2c(C(=O)O)c(=O)c3cc(F)c(N4CCN(C)CC4)cc3n21 (centres undefined) |  |  |  |  | 0.78 µg/mL (≈ 2.07 µM) | 0.2 µg/mL (≈ 0.53 µM) |  |  |  |
| O=C(O)c1c2n(c3cc(N4CCNCC4)c(F)cc3c1=O)C(c1ccc(F)cc1)S2 (centres undefined) | 0.025 µg/mL (≈ 0.0582 µM) | 0.0125 µg/mL (≈ 0.0291 µM) | 0.39 µg/mL (≈ 0.908 µM) | 0.025 µg/mL (≈ 0.0582 µM) | 0.39 µg/mL (≈ 0.908 µM) | 0.2 µg/mL (≈ 0.466 µM) | 1.56 µg/mL (≈ 3.63 µM) |  |  |
| CC1Sc2c(C(=O)O)c(=O)c3cc(F)c(N4CCN(CCO)CC4)cc3n21 (centres undefined) | 0.1 µg/mL (≈ 0.254 µM) | 0.1 µg/mL (≈ 0.254 µM) | 1.56 µg/mL (≈ 3.97 µM) | 0.05 µg/mL (≈ 0.127 µM) | 0.39 µg/mL (≈ 0.991 µM) | 0.1 µg/mL (≈ 0.254 µM) | 0.78 µg/mL (≈ 1.98 µM) |  |  |
| CCOC(=O)c1c2n(c3cc(N4CCN(C)CC4)c(F)cc3c1=O)C(c1ccccc1)S2 (centres undefined) |  |  |  |  |  |  |  | 0.89 mg/kg | 18.1 mg/kg |
| CC1Sc2c(C(=O)O)c(=O)c3cc(Cl)c(N4CCNCC4)cc3n21 (centres undefined) | 0.05 µg/mL (≈ 0.137 µM) | 0.025 µg/mL (≈ 0.0683 µM) | 1.56 µg/mL (≈ 4.26 µM) | 0.0125 µg/mL (≈ 0.0342 µM) | 0.1 µg/mL (≈ 0.273 µM) | 0.1 µg/mL (≈ 0.273 µM) | 1.56 µg/mL (≈ 4.26 µM) |  |  |
| CN1CCN(c2cc3c(cc2F)c(=O)c(C(=O)O)c2n3C(c3ccc(F)cc3F)S2)CC1 (centres undefined) | 0.39 µg/mL (≈ 0.845 µM) | 0.78 µg/mL (≈ 1.69 µM) | 3.13 µg/mL (≈ 6.78 µM) | 0.78 µg/mL (≈ 1.69 µM) | 12.5 µg/mL (≈ 27.1 µM) | 1.56 µg/mL (≈ 3.38 µM) | 6.25 µg/mL (≈ 13.5 µM) |  |  |
| CC1Sc2c(C(=O)O)c(=O)c3cc(F)c(N4CCOCC4)cc3n21 (centres undefined) | 0.1 µg/mL (≈ 0.285 µM) | 0.1 µg/mL (≈ 0.285 µM) | 0.39 µg/mL (≈ 1.11 µM) | 0.1 µg/mL (≈ 0.285 µM) | 0.39 µg/mL (≈ 1.11 µM) | 0.1 µg/mL (≈ 0.285 µM) | 1.56 µg/mL (≈ 4.45 µM) |  |  |
| O=C(O)c1c2n(c3cc(N4CCNCC4)c(F)cc3c1=O)C(c1ccccc1F)S2 (centres undefined) | 0.39 µg/mL (≈ 0.908 µM) | 0.78 µg/mL (≈ 1.82 µM) | 3.13 µg/mL (≈ 7.29 µM) | 0.78 µg/mL (≈ 1.82 µM) | 12.5 µg/mL (≈ 29.1 µM) | 1.56 µg/mL (≈ 3.63 µM) | 12.5 µg/mL (≈ 29.1 µM) |  |  |
| CCOC(=O)c1c2n(c3cc(N4CCN(CC(C)=O)CC4)c(F)cc3c1=O)C(C)S2 (centres undefined) |  |  |  |  |  |  |  | 0.78 mg/kg | 27 mg/kg |
| CC1Sc2c(C(=O)O)c(=O)c3cc(F)c(-n4ccnc4)cc3n21 (centres undefined) | 0.2 µg/mL (≈ 0.604 µM) | 0.1 µg/mL (≈ 0.302 µM) | 3.13 µg/mL (≈ 9.45 µM) | 0.1 µg/mL (≈ 0.302 µM) | 0.78 µg/mL (≈ 2.35 µM) | 0.39 µg/mL (≈ 1.18 µM) | 6.25 µg/mL (≈ 18.9 µM) |  |  |
| CC1Sc2c(C(=O)O)c(=O)c3cc(F)c(N4CCN(C)CC4)cc3n21 (centres undefined) | 0.025 µg/mL (≈ 0.0688 µM) | 0.025 µg/mL (≈ 0.0688 µM) | 0.39 µg/mL (≈ 1.07 µM) | 0.0125 µg/mL (≈ 0.0344 µM) | 0.05 µg/mL (≈ 0.138 µM) | 0.1 µg/mL (≈ 0.275 µM) | 1.56 µg/mL (≈ 4.29 µM) | 0.97 mg/kg | 8.84 mg/kg |
| CC1Sc2c(C(=O)O)c(=O)c3cc(Cl)c(N4CCN(C)CC4)cc3n21 (centres undefined) | 0.1 µg/mL (≈ 0.263 µM) | 0.025 µg/mL (≈ 0.0658 µM) | 1.56 µg/mL (≈ 4.11 µM) | 0.1 µg/mL (≈ 0.263 µM) | 0.1 µg/mL (≈ 0.263 µM) | 0.2 µg/mL (≈ 0.526 µM) | 3.13 µg/mL (≈ 8.24 µM) |  |  |
